Assay results gathered from unrelated publications.
Lines come from different studies, so protocols differ. In brackets after ≈: the same amount, converted by molar mass.
Method: broth dilution

Structure (SMILES) | organism | observed | strain | time | endpoint | value
O=C1OC[C@H]2OC(O)[C@H](O)[C@@H](O)[C@@H]2OC(=O)c2cc(O)c(O)c(O)c2-c2c(O)c(O)c3oc(=O)c4c(c(O)c(O)c5oc(=O)c2c3c54)-c2c1cc(O)c(O)c2O (mixture of isomers) | Streptococcus sobrinus | microbial growth |  | 24 h | MIC | 100 µg/mL
O=C(Nc1ccc2ccccc2c1)c1ccc(COC(Cn2ccnc2)c2ccc(Cl)cc2Cl)cc1 (centres unmarked) | Lodderomyces parapsilosis | microbial growth |  |  | MIC80 | 32 µg/mL (≈ 62 µM)
CO/N=C(\C(=O)N[C@@H]1C(=O)N2C(C(=O)O)=C(CSc3nc(=O)c(=O)[nH]n3C)CS[C@H]12)c1csc(N)n1 | Neisseria gonorrhoeae | microbial growth | ATCC49226 |  | MIC | 0.008 µg/mL (≈ 0.0144 µM)
O=C(Nc1ccc(C(F)(F)F)cc1)c1ccc(COC(Cn2ccnc2)c2ccc(Cl)cc2Cl)cc1 (centres unmarked) | Lodderomyces parapsilosis | microbial growth |  |  | MIC80 | 0.06 µg/mL (≈ 0.112 µM)
C/C(=N\N=C(/C)c1c(O)c2ccccc2oc1=O)c1c(O)c2ccccc2oc1=O | Aspergillus niger | microbial growth |  | 48 h | MIC | 125 µg/mL (≈ 309 µM)
OC(Cn1cncn1)(Cn1cncn1)c1ccc(F)cc1F | Aspergillus niger | microbial growth |  |  | MIC | 10 µg/mL (≈ 32.7 µM)
C/C(=N\C(=S)/N=C(\C)c1c(O)c2ccccc2oc1=O)c1c(O)c2ccccc2oc1=O | Aspergillus niger | microbial growth |  | 48 h | MIC | 3.9 µg/mL (≈ 8.7 µM)
C[C@@H]1O[C@@H](OC[C@H]2O[C@@H](Oc3c(-c4ccc(O)c(O)c4)oc4cc(O)cc(O)c4c3=O)[C@H](O)[C@@H](O)[C@@H]2O)[C@H](O)[C@H](O)[C@H]1O | Streptococcus sobrinus | microbial killing |  |  | MBC | 400 µg/mL (≈ 655 µM)
O=C(Nc1ccccc1)c1ccc(COC(Cn2ccnc2)c2ccc(Cl)cc2Cl)cc1 (centres unmarked) | Lodderomyces parapsilosis | microbial growth |  |  | MIC80 | 0.125 µg/mL (≈ 0.268 µM)
Cc1ccc(C(C)C)c(OC2=C(Cl)C(=O)c3ccccc3C2=O)c1 | Aspergillus niger | microbial growth |  |  | MIC | 10 µg/mL (≈ 29.3 µM)
C/C(=N\C1CCCCC1/N=C(\C)c1c(O)c2ccccc2oc1=O)c1c(O)c2ccccc2oc1=O (centres unmarked) | Aspergillus niger | microbial growth |  | 48 h | MIC | 15.6 µg/mL (≈ 32.1 µM)
Clc1ccc(COC(Cn2ccnc2)c2ccc(Cl)cc2Cl)c(Cl)c1 (centres unmarked) | Lodderomyces parapsilosis | microbial growth |  |  | MIC80 | 0.06 µg/mL (≈ 0.144 µM)
Oc1cc(O)c2c(c1)O[C@H](c1cc(O)c(O)c(O)c1)[C@@H](O)C2 | Streptococcus sobrinus | microbial growth |  | 24 h | MIC | 100 µg/mL (≈ 327 µM)
C/C(=N\NC(=O)/N=C(\C)c1c(O)c2ccccc2oc1=O)c1c(O)c2ccccc2oc1=O | Aspergillus niger | microbial growth |  | 48 h | MIC | 125 µg/mL (≈ 279 µM)
O=C(O[C@@H]1O[C@@H]2COC(=O)c3cc(O)c(O)c(O)c3-c3c(cc(O)c(O)c3O)C(=O)O[C@H]([C@H]1O)[C@@H]2O)c1cc(O)c(O)c(O)c1 | Streptococcus sobrinus | microbial killing |  |  | MBC | 400 µg/mL (≈ 630 µM)
O=C(Nc1ccc(Br)cc1)c1ccc(COC(Cn2ccnc2)c2ccc(Cl)cc2Cl)cc1 (centres unmarked) | Lodderomyces parapsilosis | microbial growth |  |  | MIC80 | 0.125 µg/mL (≈ 0.229 µM)
O=c1oc2c(O)c(O)cc3c(=O)oc4c(O)c(O)cc1c4c23 | Streptococcus sobrinus | microbial killing |  |  | MBC | 200 µg/mL (≈ 662 µM)
O=C(Nc1ccc2[nH]ccc2c1)c1ccc(COC(Cn2ccnc2)c2ccc(Cl)cc2Cl)cc1 (centres unmarked) | Lodderomyces parapsilosis | microbial growth |  |  | MIC80 | 32 µg/mL (≈ 63.3 µM)
C/C(=N\C(=N)/N=C(\C)c1c(O)c2ccccc2oc1=O)c1c(O)c2ccccc2oc1=O | Aspergillus niger | microbial growth |  | 48 h | MIC | 62.5 µg/mL (≈ 145 µM)
O=C1O[C@H]2[C@@H]3OC(=O)c4cc(O)c(O)c(O)c4-c4c(O)c(O)c5oc(=O)c6c(c(O)c(O)c7oc(=O)c4c5c76)-c4c(cc(O)c(O)c4O)C(=O)OC[C@H]3OC(O)[C@@H]2OC(=O)c2cc(O)c(O)c(O)c2-c2c1cc(O)c(O)c2O (mixture of isomers) | Streptococcus sobrinus | microbial killing |  |  | MBC | 200 µg/mL
